# Experimental data pooled from the literature.
# Compare with care: the assays were run in different laboratories.
# Target: Insulin receptor-related protein (INSRR, Homo sapiens, UniProt P14616)
Structure (SMILES),assay,conditions,quantity,result
CC/C(=N\NC(=O)NCc1cccc(O)c1)c1ccc(O)c(C)c1O,"enzyme activity, inhibitor",0.1 µM,inhibition,1.7%
COc1ccc(COc2ccc(Cc3cnc(N)nc3N)cc2OC)cc1,cell-free assay,0.5 µM,remaining signal,99.4%
O=C(N[C@H]1CCCCC/C=C\C2C[C@@]2(C(=O)O)NC(=O)[C@@H]2C[C@@H](Oc3ccncc3)CN2C1=O)OC1CCCC1 (stereo partly shown),"binding, competition with immobilised ligand",1 µM,remaining binding,100%
CCN(CC)CCNC(=O)c1c(C)[nH]c(/C=C2\C(=O)Nc3ccc(F)cc32)c1C,"enzyme activity, inhibitor",0.3 µM,inhibition,25%
CC(C)(C)C(=O)c1sc(NC2CCCCC2)nc1N,"enzyme activity, inhibitor",10 µM,remaining activity,93%
Cc1ccc(C(=O)NCc2ccsc2)cc1C#Cc1cn(C(C)C)c2ncnc(N)c12,"enzyme activity, inhibitor",1 µM,activity vs control,105%
CCS(=O)(=O)c1cc2cc(C[C@@](O)(CC(C)(C)c3ccc(F)cc3C(N)=O)C(F)(F)F)[nH]c2cn1,"cell-free assay, competition with immobilised ligand",1 µM,remaining binding,64%
COc1cc2nccc(Oc3ccc(NC(=O)c4c5n(n(-c6ccc(F)cc6)c4=O)CCCC5)cc3)c2cc1OC,"enzyme activity, inhibitor",0.1 µM,inhibition,5%
Nc1nc(Nc2ccccc2)sc1C(=O)c1c(F)cccc1F,"enzyme activity, inhibitor",10 µM,remaining activity,24%
CCN(CC)c1ccc(C2=NNC(=O)CC2C)cc1[N+](=O)[O-] (stereo not shown),"enzyme activity, inhibitor",10 µM,remaining activity,97%
CNC(=O)c1cc(Oc2ccc(NC(=O)Nc3ccc(Cl)c(C(F)(F)F)c3)cc2)ccn1,"enzyme activity, inhibitor",10 µM,inhibition,8%
O=C(Nc1cccnn1)N1CCC(=Cc2cccc(Oc3ccc(C(F)(F)F)cn3)c2)CC1,"cell-free assay, competition with immobilised ligand",1 µM,remaining binding,100%
Nc1ncnc2occ(-c3ccc(NC(=O)Nc4cc(C(F)(F)F)ccc4F)cc3)c12,cell-free assay,20 µM,remaining signal,0.85%
CCCS(=O)(=O)Nc1ccc(F)c(C(=O)c2c[nH]c3ncc(-c4ccc(Cl)cc4)cc23)c1F,"enzyme activity, inhibitor",1 µM,inhibition,< 10%
Cc1sc(C(=O)NC2COC2)cc1-n1cc(NC(=O)Nc2c(F)cccc2Cl)cn1,"enzyme activity, inhibitor",10 µM,remaining activity,71.9%
O=C(O)[C@@H]1[C@@H](Cn2nnc3ccccc3c2=O)CC[C@H]1C(=O)c1ccc(OCCC2CCOCC2)cc1,"cell-free assay, competition with immobilised ligand",1 µM,remaining binding,100%
N#CCCc1ccc2c(c1)-c1[nH]c3ccc([N+](=O)[O-])cc3c1CC(=O)N2,cell-free assay,0.5 µM,remaining signal,99.2%
CCOC(=O)c1cc2cc(-c3cc(C(=O)NCc4ccc(C(=O)O)cc4)nn3C)ccc2[nH]1,"cell-free assay, competition with immobilised ligand",0.1 µM,remaining binding,77%
COc1cc2ncnc(Nc3ccc(Oc4ccccc4)cc3C)c2cc1OC,"enzyme activity, inhibitor",1 µM,inhibition,3%
Oc1cccc(-c2nc(N3CCOCC3)c3oc4ncccc4c3n2)c1,"enzyme activity, inhibitor",10 µM,remaining activity,89%
Cc1cc(NC(=O)c2cccc(S(F)(F)(F)(F)F)c2)cc(-n2ccn3nc(-c4cccnc4)cc23)c1,"cell-free assay, competition with immobilised ligand",1 µM,remaining binding,100%
Cc1ccc(Nc2nccc(N(C)c3ccc4c(C)n(C)nc4c3)n2)cc1S(N)(=O)=O,"enzyme activity, inhibitor",0.3 µM,inhibition,-22%
CC(C)(C)c1nc(-c2cccc(NS(=O)(=O)c3c(F)cccc3F)c2F)c(-c2ccnc(N)n2)s1,"enzyme activity, inhibitor, radiometric",1 µM,remaining activity,103%
Cc1ccc(NC(=O)c2ccc(C)c(C(F)(F)F)c2)cc1C#Cc1nn(C2CCC(O)CC2)c2ncnc(N)c12 (stereo not shown),cell-free assay,10 µM,remaining signal,107%
O=C(NC[C@@H]1[C@H]2CN(C(=O)OCc3cc(C(F)(F)F)cc(C(F)(F)F)c3)C[C@@H]12)c1ccc2[nH]nnc2c1,"cell-free assay, competition with immobilised ligand",1 µM,remaining binding,83%
COc1cc(Nc2cnc(C#N)c(O[C@H](C)CN(C)C)n2)ncc1-c1cnn(C)c1,"enzyme activity, inhibitor, radiometric",1 µM,remaining activity,103%
Cc1nc(Cc2cccc(C(F)(F)F)c2)sc1-c1ccc(C(N)=O)nc1,"cell-free assay, competition with immobilised ligand",1 µM,remaining binding,100%
CCCOc1ccc(OC)c(F)c1C(=O)c1ccc(C(=O)N[C@@H]2CNC[C@H]2NC(=O)c2ccc3[nH]ncc3c2)cc1,"enzyme activity, inhibitor",10 µM,remaining activity,87%
